Screening results deposited in PubChem BioAssay by several laboratories.
In the library only some 0.91% were active in any assay of this set; here they are far more common.
Arbovirus anti – antivirals against arbovirus infection, primary screen, cell-based, full library, 10K replicate subset; arbovirus infection cell-based antiviral screen; 0.37% of 200,000 active; inhibition, % at 10 µM; in the data active means inhibition above about 30%
TNF necrop inh – inhibitors of TNF-alpha triggered necroptosis, primary screen, cell-based, Jurkat FADD-/-, single concentration; 0.068% of 220,000 active; Jurkat FADD-/- TNF necroptosis rescue, ATP luminescence, 24 h; 0 = TNF only, 100 = no-TNF cells; activation (protection from cell death), % at 10 µM;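 active means activation, meaning protection from cell death, of at least 50% relative to plate controls; inactive means activation below 50%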;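 further: necroptosis triggered by 40 ng/mL TNF-alpha added together with compound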
Lipid droplet – inhibitors of hepatocyte lipid droplet formation, primary screen, imaging, high-throughput imaging, BODIPY stain; AML12 mouse hepatocytes, oleate lipid droplets; 0.4% of 240,000 active; inhibition, % at 6.5 µM;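 active means lipid droplet intensity inhibited by at least 50%, with more than 500 cells counted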
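Technique: fluorescence imaging, 20x objective, two fields per well / Assay system: AML12 hepatocytes (mouse) / Measure: % inhibition of lipid droplet signal / Doses: 6.5 µM single-point dosing / Incubation: overnight exposure / Reagent: 100 µM oleic acid challenge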
zVAD death inh – inhibitors of zVAD-triggered necroptosis, primary screen, L929 cells | L929 zVAD necroptosis rescue, ATP luminescence, 24 h; with zVAD 60 µM | viability rescue, % at 10 µM | 0.38% of 220,000 active;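 active means activation, scaled between plate controls, above about 75%, limit read from the data; inactive means activation under that limit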;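 further: 0% = zVAD with DMSO and 100% = DMSO alone without zVAD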
Pf gametocyte – late stage P. falciparum gametocyte viability inhibitors, primary screen, ATP luminescence, HTS | 0.065% of 150,000 active | inhibition, % at 10.9 µM | P. falciparum stage V gametocytes, 24 h;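 active means inhibition above the mean plus 3 SD of compounds within the control limits, set per campaign, cut at about 38% in these data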;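 further: 0% = DMSO wells and 100% = medium only without gametocytes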
zVAD death conf – inhibitors of zVAD-triggered necroptosis in L929, confirmation, L929 cells, duplicate runs | shares compounds with zVAD death inh | L929 zVAD-induced necroptosis rescue, ATP luminescence, 24 h | activation (protection from necroptosis), % at 10 µM | 16% of 760 active | AID 463117, 2010;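 active means mean protection from necroptosis of at least 50% over duplicate tests; inactive means mean protection below 50%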;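 further: 0% = cells with zVAD alone and 100% = vehicle cells without zVAD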
Starred values were filed as active, the others as inactive; / = no result shown.

SMILES	Arbovirus anti	TNF necrop inh	Lipid droplet	zVAD death inh	Pf gametocyte	zVAD death conf
COC(=O)c1ccc(NC(=O)CSC2=NCCN2)cc1	8	-8	-14	92*	-1	12
Cc1noc(C)c1COc1cccc(C(=O)Nc2ccc(C#N)cc2)c1	-11	-3	5	1	/	/
CCC(=O)c1cn([C@H](CCC(OC)OC)CC(=O)OC(C)(C)C)cc1CC	/	/	/	/	-37	/
CCN(CC)CCn1c2ccccc2c2cnc(N)c(C#N)c21	-17	-10	/	75*	/	70*
COc1cccc(NC(=O)CSC2=NN3CCCC(=O)N=C3S2)c1	/	/	8	/	/	/
CCOc1ccc(NC(=O)NC23CC4CC(CC(C4)C2)C3)cc1	1	3	4	88*	-21	47
Cc1ccccc1Oc1cc(-n2ncc(Cl)c(Cl)c2=O)ncn1	-31	-14	-1	85*	-23	3
CN(C)S(=O)(=O)c1ccc(NC(=O)c2cc3ccccc3o2)cc1	-3	-1	/	92*	-8	4
Cc1cc(NC(=O)c2ccccc2F)cc(C)c1OCC(=O)N1CCOCC1	/	/	1	/	/	/
Oc1ccc(-c2[nH]ncc2-c2cnn(-c3ccccc3)c2)c(O)c1	4	-3	7	79*	/	2
Cc1ccc(C(=O)Nc2cccc(C(F)(F)F)c2)cc1NC(=O)c1nccn1C	/	4	-8	82*	-20	10
CCOC(=O)c1cccc(C(=O)Nc2nc3ccc(OC)cc3s2)n1	-1	0	6	0	-4	/
CCOc1ccc(NC(=O)Nc2ccc3nsnc3c2)cc1	-8	-1	-28	81*	12	1
Cc1ccc2nc(NC(=O)C3CCCN(S(=O)(=O)c4cccnc4)C3)sc2c1 (configuration not stated)	-15	6	-3	11	/	/
O=C(NCCCN1CCCCC1)c1ccc2c(=O)n(CCc3ccccc3)c(=O)[nH]c2c1	-21	-3	/	80*	/	2
O=C(CCc1ccc(S(=O)(=O)N2CCOCC2)cc1)Nc1ccc2c(c1)OCCO2	/	1	-2	0	0	/
O=c1[nH]c2ccccc2c2ccccc12	2	-1	23	79*	-21	2
Cc1cc(C)nc(SCC(=O)c2c(N)n(C)c(=O)n(C)c2=O)n1	-3	-3	4	76*	/	0
O=C1CN(C(=O)COc2ccc(Cl)cc2Cl)c2ccccc2N1	/	/	-7	/	/	/
CC(=O)c1c(C)[nH]c(C(=O)OCC(=O)Nc2ccc(Cl)c(S(=O)(=O)N(C)C)c2)c1C	/	-7	-7	80*	-5	3
COc1ccccc1NC(=O)/C(=N/OCc1ccc(C#N)cc1)C(C)=O	5	-1	3	76*	-5	1
CC(=O)Nc1ccc(S(=O)(=O)N2CCC3(CC2)OCCO3)cc1	/	/	-2	/	/	/
CN(C)c1ccc(-c2cc3ccccc3c(=O)o2)cc1	/	/	/	/	7	/
O=C(CSc1nnc(NC2CCCCC2)s1)Nc1ccc2c(c1)C(=O)c1ccccc1C2=O	-9	12	33	80*	4	90*
Cn1c(=O)c2c(ncn2CC(=O)N2CCN(S(=O)(=O)c3ccccc3)CC2)n(C)c1=O	/	/	-3	/	/	/
SMILES	Arbovirus anti	TNF necrop inh	Lipid droplet	zVAD death inh	Pf gametocyte	zVAD death conf
O=C(c1cc2cc(F)ccc2[nH]1)N1CCC(Cc2ccccc2)CC1	/	/	3	/	/	/
COCC(=O)n1nc(-c2ccccc2)nc1NCc1cccs1	-3	3	18	82*	-16	18
COc1ccc(/C=C2\N=C(SC)NC2=O)cc1	-2	64*	8	91*	/	77*
COc1ccc(/C=C/C(=O)OCC(=O)NCc2ccco2)cc1OC	-7	-1	0	1	12	/
CC1=C(C(=O)Nc2ccccc2C(=O)N2CCC(C)CC2)SCCO1	/	/	-9	/	/	/
CCOC(=O)c1cccc(NC(=O)Nc2ccc(OCC)cc2)c1	-13	-2	-9	76*	-12	2
Cc1ccc(S(=O)(=O)Nc2cccc3ncccc23)cc1	/	1	-12	0	-19	/
CC(C(=O)OCC(=O)c1cccc([N+](=O)[O-])c1)N1C(=O)C2C3C=CC(C3)C2C1=O (configuration not stated)	/	/	6	/	/	/
CC(=O)Nc1cc(-c2ccc(F)cc2)[nH]n1	21	-1	5	76*	-13	31
CNC(=O)NC(=O)CN1C(=O)NC2(CCOc3ccccc32)C1=O (configuration not stated)	/	/	-5	/	/	/
NS(=O)(=O)c1ccc(CNC(=O)C(c2ccccc2)c2ccccc2)cc1	/	/	-8	/	5	/
CCc1ccc(NC(=O)CSc2nc3n[nH]c(C)c3c(=N)n2-c2cccc(OC)c2)cc1	0	-15	16	91*	/	56*
CCOC(=O)/C(C#N)=C\c1cccnc1	17	1	12	1	-30	/
N#CC(C(=O)c1ccco1)c1ccccn1 (configuration not stated)	0	20	-2	81*	/	56*
Cc1cc(C(=O)N/N=C/c2ccc(-c3ccccc3Cl)o2)n[nH]1	-20	30	-2	84*	-5	38
Cc1cccc(Cn2ccc(NC(=O)c3ccc4c(c3)OCO4)n2)c1	-27	0	-20	2	7	/
Cc1ccc(C)c(SCC(=O)OC/C(O)=C(\C#N)c2nc3ccccc3[nH]2)c1	-39	-2	-19	78*	6	29
O=c1cc(N2CCN(c3ccccc3)CC2)[nH]c(=O)n1C1CCCCC1	-5	21	/	81*	/	26
CCCCN(C)CCCNC(=O)/C=C1\Sc2ccccc2NC1=O	3	5	-5	75*	8	24
Cn1c(=O)c2c(ncn2CC(=O)N/N=C/c2c[nH]c3ccccc23)n(C)c1=O	/	1	3	0	/	/
CCCCOc1ccc(-c2ncc(N)cn2)cc1	/	-13	13	0	-23	/
O=[N+]([O-])c1ccccc1Oc1ccc(C(F)(F)F)cn1	1	2	17	1	-1	/
CC(C)CC1NC(=O)c2ccccc2-n2c1nc1ccc(F)cc1c2=O (configuration not stated)	/	/	/	/	15	/
NC(=S)NC(=O)/C=C/c1ccccc1	2	19	-1	83*	/	1
CCOc1cc(/C=C(\C#N)c2[nH]nc(N)c2C#N)ccc1O	-3	2	/	81*	11	39
O=C(NCc1ccccc1)c1ccc2nc(N3CCOCC3)sc2c1	/	0	9	1	-1	/
Cc1cc(C(=O)N/N=C/c2cccnc2)n[nH]1	/	39	/	84*	-8	6
CNC(=O)c1cc(Nc2nnc(-c3ccc(O)cc3)c3ccccc23)ccc1OC	-15	-2	-6	80*	-12	2
Cc1[nH]n(-c2ccccc2)c(=O)c1C=NC1CCCCC1	4	3	5	75*	2	1
